This excerpt belongs to a sample that is enriched for hits.
Insulin prom act: TRM-6 insulin promoter activation; TRM-6 cells (human fetal islet line), insulin promoter eGFP reporter, imaging; plate-scaled: unstimulated 0, stimulated control 100; activation, % at 2 µM; 130,000 tested, 0.81% active;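 active = activation at 2 µM above a set limit, confirmed on inspection of the cell images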;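 also: share of cells whose green reporter signal exceeds an intensity cutoff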
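test system = TRM-6 insulin promoter–eGFP reporter cells | benchmarks = stimulated versus unstimulated wells as plate controls | read-out basis = percent cells above green-intensity threshold, converted to percent activation versus plate controls | detection = fixed-cell fluorescence microscopy, eGFP plus Hoechst | incubation = tamoxifen pre-incubation 15 h overnight, then compound exposure 48 h at 37 °C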
* = called active by the depositor.

SMILES | Insulin prom act
CCn1ncc(CN2CCCC(CNC(=O)c3ccc(F)cc3)C2)c1C (centres undefined) | 4
CCn1c(NC(=O)c2ccc(C)cc2)c2ccccc2nc1=O | -9
CCOC(=O)N1CCN(c2c(NCCN(C)Cc3ccccc3)c(=O)c2=O)CC1 | 0
CC(=O)Nc1ccc(S(=O)(=O)N(Cc2ccccc2)C(C)C)cc1 | 3
COCCNC(=O)COC(=O)/C=C/c1cnc2ccccc2n1 | 9
Cc1cccc(-c2nsc(SCC(=O)Nc3nccs3)n2)c1 | 121*
O=C(CSc1ncccn1)NC(=O)c1ccccc1 | 7
CCn1c(NC)cc(=O)n(C)c1=O | 3
Cc1cccc(Oc2ccc(Cl)cc2N)c1 | -71
O=C1c2cccnc2C(O)N1Cc1ccc(F)cc1 (centres undefined) | 6
CC1=CC(C)(C)N(C(=O)C(C)N2C(=O)c3ccccc3C2=O)c2ccc(C)cc21 (centres undefined) | -10
CCOC(=O)c1cc(C(C)(C)C)oc1CN | -7
CCCN1C(=O)/C(=C/c2ccncc2)SC1=S | -7
CCOc1cc(NC(=O)c2ccco2)c(OCC)cc1NC(=O)Cc1cccc(OC)c1 | -5
Cc1ccc(N2CC(C(N)=O)CC2=O)cc1C (centres undefined) | 543*
N#CCC(=N)N1CCN(c2ccccc2Cl)CC1 | 177*
Cc1ccc(NC(=O)/C=C/c2ccc([N+](=O)[O-])s2)c(C)c1 | 179
CCOC(=O)/C(C#N)=C\c1cccnc1 | 7
CN(C)CCCNc1ccc(S(N)(=O)=O)cc1[N+](=O)[O-] | -8
COc1cc2c(cc1NC(=O)CSc1cccc[n+]1[O-])oc1ccccc12 | 0
Cc1c(=O)n(OCc2cccc(F)c2)c2ccccc2[n+]1[O-] | 132*
COc1cccc(NC(=O)N(CCCN2CCOCC2)C(C)c2cc3ccccc3o2)c1 (centres undefined) | -10
COC(=O)c1sc2cc([N+](=O)[O-])cc(SCC(C)C)c2c1N | 590*
CC1CCN(C(=O)CSc2nncn2C)CC1 | 3
CN1CCN(C(c2ccccc2)c2nnnn2Cc2ccccc2)CC1 (centres undefined) | 0
SMILES | Insulin prom act
CCN1CC=C2C(C#N)=C(N)C(C#N)(C#N)[C@H](c3cccc(OC)c3OC)[C@H]2C1 | 614*
CCOc1ccc(C2=C(C=Nc3c(C)n(C)n(-c4ccccc4)c3=O)C(c3ccc(F)cc3)c3ccccc3O2)cc1 (centres undefined) | -5
CCNc1c(NC(C)=O)c(=O)oc2ccccc12 | 200*
Cc1[nH]c2ccccc2c1-c1csc(NC(=O)CN2CCOCC2)n1 | -5
Cc1ccc2nsnc2c1S(=O)(=O)NCc1ccc2c(c1)OCO2 | 0
CCN(CC)C(=O)NCc1c(C)cc(C)cc1C | 0
O=C(CSc1nnc(-c2ccco2)n1-c1ccccc1)N1CCOCC1 | 3
CCOc1cc(S(=O)(=O)Nc2ccc(Cl)cn2)ccc1Cl | -2
COC(=O)c1[nH]c2ccc(C)cc2c1NC(=O)CN1CCCc2ccccc21 | 166
Cc1ccc(SCC(=O)NC(=O)NCc2ccccc2)c(C)c1 | 8
COc1ccc([N+](=O)[O-])cc1NC(=O)COC(=O)C=C(C)C | 0
COc1ccc(NS(=O)(=O)c2ccc(SC)cc2)c(OC)c1 | 4
Cc1ccc(Oc2ncnc(N)c2[N+](=O)[O-])cc1C | 312*
CC(C)CC(=O)NC(=S)Nc1ccc(S(=O)(=O)N2CCN(C)CC2)cc1 | 8
COc1ccc2[nH]c(=O)c(CN(C(C)=O)c3cccc(C)c3)cc2c1 | -91
CCCNC(=O)NC(=O)CSc1cccc(C(F)(F)F)c1 | 146
COc1ccc(/C=C/CN2CCCC(CCC(=O)NCc3ccc(F)c(F)c3)C2)cc1 (centres undefined) | 142
O=C(N=C1SCC(=O)N1c1ccccc1)c1ccco1 | 7
Cc1cc(NC(=O)c2ccccc2NS(=O)(=O)c2c(C)c(C)cc(C)c2C)no1 | 4
CCSc1ncnc2c1sc1nc3c(cc12)COC(C)(C)C3 | 7
COc1ccc(-c2cnc(SCC(=O)Nc3ccc4c(c3)OCO4)n2Cc2ccco2)cc1 | -6
CCOC(=O)C(NC(=O)c1ccc(OC)cc1)(OCC1(CC)COC1)C(F)(F)F (centres undefined) | -7
CCOC(=O)c1c(NC(=O)c2ccc(Cl)cc2)csc1C | -10
Cc1ccccc1OCC(=O)Nc1cccc2nsnc12 | -43
CCCCC(Nc1ncnc2ccccc12)C(=O)O (centres undefined) | -3
SMILES | Insulin prom act
Cc1cc(C2(c3ccc(O)c(C)c3)C(=O)Nc3ccccc32)ccc1O | 127*
COCCNCC(=O)N1CCCCCC1 | 0
Cc1ccccc1C(=O)Oc1ccc(Sc2ccc(O)cc2)cc1 | 7
CCNC(=O)c1ccc(N(C)S(=O)(=O)c2cccs2)cc1 | 0
O=C(O)C1=C(C(=O)Nc2cccc(C(F)(F)F)c2)CCCC1 | 7
COc1ccc(C(=O)O/N=C(\N)c2ccncc2)cc1OC | -7
CCN(CC(=O)Nc1ccc(NC(C)=O)cc1)c1ccc(C(F)(F)F)cn1 | -7
CC(=O)Nc1ccc(NC(=O)Cn2cnc3c(cnn3C(C)(C)C)c2=O)cc1 | 431*
CCCC(=O)Nc1ccc(C(=O)N2CCCC2)cc1 | -3
Cc1nc(CC(=O)N2CCN(c3cccc(C)c3C)CC2)cs1 | 0
Nc1nc(C(F)(F)F)c(Br)c(=O)n1N | 2
Cc1cc(=O)[nH]c2c(N=Nc3ccc(O)cc3)c(N)nn12 | 383*
CC1(C)CC(=O)CC(C)(C)N1OC(=O)c1ccccn1 | 0
COc1cc2c3nnc(-c4ccc(F)cc4)c-3cn(Cc3ccccc3F)c2cc1OC | 800*
Cc1nn(Cc2c(F)c(F)c(F)c(F)c2F)c(C)c1NC(=O)c1c([N+](=O)[O-])c(C)nn1C | -10
O=C(CSc1nnc(-c2ccco2)o1)NC1CCCCC1 | 0
CCN(CC)S(=O)(=O)c1cc(Br)c(C)cc1OC | 6
C=CCn1c(SCC(=O)NCc2ccc3c(c2)OCO3)nnc1-c1cccnc1 | -76
Clc1ccc(COc2ccccc2-c2ccnc3ncnn23)cc1 | 9
COC(=O)c1[nH]c2ccccc2c1NC(=O)CN1CCN(c2cccc(OC)c2)C(C)C1 (centres undefined) | -9
Cc1cc(NC(=O)COC(=O)c2oc3c(ccc4ccccc43)c2C)no1 | 415*
CCOC(=O)Cc1c(C)nc2c(-c3cccc(Br)c3)c[nH]n2c1=O | 182
CC(OC(=O)c1ccncc1)C(=O)Nc1cc(S(=O)(=O)N2CCCCC2)ccc1Cl (centres undefined) | -6
CCOC(=O)c1c(N2C(=O)Nc3cc(Cl)c(Cl)cc3N2O)sc2c1CCCCC2 | 8
O=C(CCl)N(c1ccc(Cl)cc1)c1c[nH]c2ccccc12 | 257*
O=C(NCc1ccncc1)c1cc(C(=O)C2CC2)c[nH]1 | 7

Assay outcomes deposited in PubChem BioAssay by Columbia University Molecular Screening Center.
